Hits are enriched below; roughly 6.8% of the tested compounds scored in any of these assays.
core dimer inh: inhibitors of HCV core protein dimerization, primary screen, biochemical, TR-FRET, high-throughput. TR-FRET GST/Flag-core106 dimerization, 1536-well. inhibition, % at 5 µM. 300,000 tested, 0.33% active. AID 1899, 2009;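 active = inhibition above the mean of all tested compounds plus 3 SD, set per screening campaign, cut at about 45% in these data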
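Assay system – GST-tagged and Flag-tagged HCV core protein residues 1-106 · Quantity – core106 proteins, GST 13.5 nM and Flag 17 nM · Benchmarks – unlabelled core106 and no-GST-core106 wells · Read-out basis – percent inhibition of core106 dimerization signal · Detection – time-resolved FRET, ex 340 nm, em 617 and 671 nm · Schedule – 4 h at 22.5 °C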
AI-2 QS mod: Vibrio harveyi AI-2 quorum sensing modulators, primary screen, JMH597 strain, luminescence/OD600 ratio; Vibrio harveyi JMH597 AI-2 luminescence/OD600 ratio, 9 h; hits give low values; strain lacks LuxN and CqsS sensors; 0 = neutral-control median; activity change, % at 7.5 µM; 300,000 tested, 0.4% active; AID 2094, 2009; in the data active = activity change below about -75%, passing the limit was not always enough; inconclusive = no clear call, values can overlap the other calls;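 also: luminescence divided by OD600 gain over 9 h not by final OD600 alone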
HSF1 inhib: HSF1 inhibitors in luciferase reporter cells, primary screen, cell-based, NIH3T3, luminescence. NIH3T3-HGL HSE-luciferase, MG132-induced, luminescence 8 h; hits give low values. 300,000 tested, 0.77% active. activity change, negative = inhibition, % at 7.5 µM (by protocol);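 active = more than half of replicate wells show activity change below -50%, luminescence cut by over half; inconclusive = some wells, but at most half, below -50%; inactive = no replicate well below -50%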;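 also: luciferase reports HSF-1 transcriptional activity via heat shock element; 0% = median of DMSO wells and -100% = zero luminescence signal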
HSF1 activator: HSF-1 activators, primary screen, NIH3T3-HGL cells, MG132 stress, luminescence, single point; AID 504408, 2011; NIH3T3-HGL HSF-1 luciferase reporter, 8 h; 100% = twice DMSO control signal; 300,000 tested, 1.7% active; activation, % at 9 µM;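 active = mean replicate activation of at least 50% with a set share of replicates each reaching 50%; inconclusive = only one of those two conditions met; inactive = mean below 50% and too few replicates reaching it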;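 also: 0% = median of the neutral control wells and 100% = twice that signal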
PHOSPHO1 inh: PubChem AID 1565; Phosphoethanolamine/phosphocholine phosphatase (Homo sapiens), Q8TCT1; recombinant PHOSPHO1, absorbance phosphatase assay; inhibition, % at 13.3 µM; 290,000 tested, 1.1% active; in the data active = inhibition above about 60%
Target sequence (Q8TCT1 whole entry, looked up): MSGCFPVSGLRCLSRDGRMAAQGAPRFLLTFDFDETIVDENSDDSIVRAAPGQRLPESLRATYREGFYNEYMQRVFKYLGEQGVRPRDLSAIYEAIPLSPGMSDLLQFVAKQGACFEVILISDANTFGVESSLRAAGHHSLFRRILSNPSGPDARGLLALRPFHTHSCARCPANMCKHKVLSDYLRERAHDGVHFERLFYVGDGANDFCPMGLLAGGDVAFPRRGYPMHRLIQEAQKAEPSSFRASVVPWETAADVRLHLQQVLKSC
ALR inh: inhibitors of human ALR sulfhydryl oxidase, primary screen, biochemical, H2O2 detection, HRP-luminol luminescence, single point; purified ALR, DTT oxidation; inhibition, % (no concentration beside the values); 290,000 tested, 3.8% active;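 active = mean replicate inhibition above about 79%, with every replicate also reaching it, limit read from the data; inconclusive = only one of the two criteria met; inactive = mean below limit and not every replicate reaching it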
Target sequence (P55789 whole entry, looked up): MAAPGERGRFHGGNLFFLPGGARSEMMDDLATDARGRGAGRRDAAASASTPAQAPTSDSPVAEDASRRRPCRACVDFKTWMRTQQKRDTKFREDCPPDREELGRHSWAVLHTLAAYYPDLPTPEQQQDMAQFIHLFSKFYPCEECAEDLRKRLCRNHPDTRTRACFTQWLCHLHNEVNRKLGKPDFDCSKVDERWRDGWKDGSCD
* marks the source's active call; other numbers are inactive results.

Results for COC(=O)c1ccccc1S(=O)(=O)N1CCC(C(=O)OCc2ccc([N+](=O)[O-])cc2)CC1 ?
core dimer inh: -0.1; AI-2 QS mod: 50.6; HSF1 inhib: 0.3; HSF1 activator: -10.4; ALR inh: 0.1

How did O=C(NC1CCOCC1)C1CCC(=O)N(CCc2ccc(Cl)cc2)C1 (configuration not stated) do in these assays?
core dimer inh: -4.1; AI-2 QS mod: 14.7; HSF1 inhib: -1.1; HSF1 activator: 0.2; PHOSPHO1 inh: 22.2; ALR inh: -1.1

How did CN1CCN(C(c2ccc(Cl)cc2)c2cc(Cl)c3cccnc3c2O)CC1 (configuration not stated) do in these assays?
core dimer inh: 7.4; AI-2 QS mod: -121.9*; HSF1 inhib: 82.5; HSF1 activator: 79.2*; PHOSPHO1 inh: -101.1; ALR inh: -2.4

Results for C/C(N)=C(/C#N)C(=O)CSc1cc(C)c2cc(C)cc(C)c2n1 ?
core dimer inh: 5.3; AI-2 QS mod: -2.5; HSF1 inhib: 11.3; HSF1 activator: 19.5; PHOSPHO1 inh: 24.5; ALR inh: 96.3*

Results for O=C(CSc1nnc(-c2cccs2)o1)N1CCc2ccccc21 ?
core dimer inh: -0.9; AI-2 QS mod: 11.4; HSF1 inhib: 5.6; HSF1 activator: 23.4; PHOSPHO1 inh: -4.9

What do the screens show for `O=C(NCc1ccco1)C1CCN(S(=O)(=O)c2cccc([N+](=O)[O-])c2)CC1`?
core dimer inh: 8.9; AI-2 QS mod: 12.8; HSF1 inhib: -79.8*; HSF1 activator: -83.6; PHOSPHO1 inh: 44.9; ALR inh: -3.7

Results for Cn1c(/C(C#N)=C/C2CC=CCC2)nc2ccccc21 (configuration not stated) ?
core dimer inh: -1.5; AI-2 QS mod: 7.1; HSF1 inhib: 20.6; HSF1 activator: 27.8; PHOSPHO1 inh: 3.6; ALR inh: 16.3

Results for CCN(CC)c1ccc(CN2CCC(C(=O)NCc3ccc(C)cc3)CC2)cc1 ?
core dimer inh: -3.3; AI-2 QS mod: 5.1; HSF1 inhib: -0.9; HSF1 activator: 2.3; PHOSPHO1 inh: -17.0; ALR inh: 81.8*

What do the screens show for `Cc1nc([N+](=O)[O-])nn1C12CC3CC(CC(Cl)(C3)C1)C2`?
core dimer inh: -1.8; AI-2 QS mod: 20.4; HSF1 inhib: -5.2; HSF1 activator: -5.0; PHOSPHO1 inh: 0.3; ALR inh: -4.5

What do the screens show for `Cn1c(=O)c(=O)n(C)c2cc(S(=O)(=O)Nc3ccc4c(c3)OCCO4)ccc21`?
core dimer inh: 3.2; AI-2 QS mod: 21.7; HSF1 inhib: -60.0*; HSF1 activator: -64.3; PHOSPHO1 inh: 55.4; ALR inh: -46.6

What do the screens show for `CCOC(=O)c1[nH]c(C)c(C(=O)N2CCCC(Nc3ccc(C)c(C)c3)C2)c1C` (configuration not stated)?
core dimer inh: -15.0; AI-2 QS mod: -0.8; HSF1 inhib: 1.7; HSF1 activator: 9.5; PHOSPHO1 inh: 31.9; ALR inh: 98.6*

What do the screens show for `O=C(O)c1ccc(NC(=S)NC(=O)c2cccc(COc3ccccc3)c2)cc1`?
core dimer inh: 13.7; AI-2 QS mod: -2.2; HSF1 inhib: 5.2; HSF1 activator: 5.4; PHOSPHO1 inh: 20.8; ALR inh: 96.9*

What do the screens show for `O=C(CSc1nnc(-c2cccnc2)n1Cc1ccco1)c1ccc(Br)cc1`?
core dimer inh: 0.8; AI-2 QS mod: 20.7; HSF1 inhib: 2.8; HSF1 activator: -0.2; PHOSPHO1 inh: 25.8; ALR inh: 95.8*

What do the screens show for `CN(c1ccccc1)c1nc(N)c([N+](=O)[O-])c(N2CCCCCC2)n1`?
core dimer inh: 4.9; AI-2 QS mod: 12.1; HSF1 inhib: 50.7; HSF1 activator: 77.8*; PHOSPHO1 inh: -5.9; ALR inh: 1.6

Results for Cc1c(C(=O)NN2CCOCC2)cccc1[N+](=O)[O-] ?
core dimer inh: 0.9; AI-2 QS mod: 5.8; HSF1 inhib: -1.4; HSF1 activator: -8.9; ALR inh: -2.1

Results for CCOc1ncccc1C(=O)OCC(=O)Nc1cc(S(=O)(=O)N2CCOCC2)ccc1C ?
core dimer inh: -8.8; AI-2 QS mod: 6.8; HSF1 inhib: -10.5; HSF1 activator: 7.3; PHOSPHO1 inh: -16.1; ALR inh: 0.4

What do the screens show for `COc1cccc(-n2c(CCn3nc(C)c([N+](=O)[O-])c3C)n[nH]c2=S)c1`?
core dimer inh: -6.7; AI-2 QS mod: 28.5; HSF1 inhib: -6.2; HSF1 activator: -16.2; PHOSPHO1 inh: -29.3; ALR inh: 85.5*

Results for NC1C2CN(c3nc4c(cc3F)c(=O)c(C(=O)O)cn4-c3ccc(F)cc3F)CC12 (configuration not stated) ?
core dimer inh: -0.1; AI-2 QS mod: 5.6; PHOSPHO1 inh: 23.8; ALR inh: -2.6

Results for Cc1oc2c(c1C(=O)O)C(=O)c1ccccc1C2=O ?
core dimer inh: -8.0; AI-2 QS mod: -82.6*; HSF1 inhib: 15.8; HSF1 activator: 27.9; PHOSPHO1 inh: 6.2

Results for COc1ccc(NC(=O)n2ncc3c(C)cccc32)cc1 ?
core dimer inh: -3.4; AI-2 QS mod: 10.6; HSF1 inhib: 39.2; HSF1 activator: 59.7*; PHOSPHO1 inh: 13.4

How did Cc1nc2scc(-c3ccc(Cl)cc3)c2c(=O)n1N do in these assays?
core dimer inh: 3.8; AI-2 QS mod: -18.5; HSF1 inhib: 68.2; HSF1 activator: 94.5*; PHOSPHO1 inh: 4.6; ALR inh: -9.6

How did CC1CCCCN1S(=O)(=O)c1ccc2c(c1)C(C)(C)C(=O)N2C (configuration not stated) do in these assays?
core dimer inh: 0.1; AI-2 QS mod: 35.3; HSF1 inhib: -4.6; HSF1 activator: 2.1; PHOSPHO1 inh: 7.0; ALR inh: -1.7

How did CCCc1nnc(NC(=O)CN2CCN(C)CC2)s1 do in these assays?
core dimer inh: -2.9; AI-2 QS mod: 13.8; HSF1 inhib: -6.0; HSF1 activator: -3.2; PHOSPHO1 inh: -17.0; ALR inh: 1.5

Results for Cc1ccc(-c2nc(CN(C)C3CCOC3)c(C)o2)s1 (configuration not stated) ?
core dimer inh: 2.5; AI-2 QS mod: -9.7; HSF1 inhib: -2.5; HSF1 activator: 18.7; PHOSPHO1 inh: 19.9; ALR inh: -12.8

Results for O=C(CCl)Nc1ccc(N2CCCCCC2)cc1 ?
core dimer inh: 3.1; AI-2 QS mod: -54.9; HSF1 inhib: 6.0; HSF1 activator: 16.4; PHOSPHO1 inh: -7.0; ALR inh: 98.8*

What do the screens show for `COc1ccc(NC(=O)C2CCCN(S(=O)(=O)c3cnc[nH]3)C2)cc1` (configuration not stated)?
core dimer inh: 0.3; AI-2 QS mod: 20.5; HSF1 inhib: -3.1; HSF1 activator: -0.9; PHOSPHO1 inh: -13.3; ALR inh: 42.4

Assay outcomes from PubChem BioAssay.
